This is an account of results in ChEMBL document CHEMBL1125130, “4-Alkyl-1,4-dihydropyridines derivatives as specific PAF-acether antagonists” (J Med Chem, 1990).

For experiment [1], the system named is Rattus norvegicus. Description: Tested in vivo for ability to inhibit PAF-induced hypotension in rats by measuring the drop in mean arterial blood pressure(mmHg) after 20 minutes activity. It counts as functional. The procedure, abridged:
(§1)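 Male Sprague-Dawley rats (225 ± 2 g) under sodium pentobarbital (50 mg/kg ip). PAF 0.66 µg/kg injected; compounds 5 mg/kg iv given 3 min later at maximal blood pressure fall. Blood pressure changes recorded for 30 min after PAF, compared with vehicle controls (five rats per group).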

Experiment [2] concerns Rattus norvegicus. Description: Tested in vivo for ability to inhibit PAF-induced hypotension in rats by measuring the drop in mean arterial blood pressure(mmHg) after 3 minutes activity. It counts as functional. The procedure, abridged:
as §1

On to `CCO/C(O)=C1/C(C)=NC(C)=C(C(=O)OCCSc2ccccc2)C1C` (configuration not stated), for which the MABP was 23 mmHg with Rattus norvegicus [1] and 52 mmHg in the experiment on Rattus norvegicus [2].
In the same order, the values of `CCCC1C(C(=O)OCCSCC)=C(C)N=C(C)/C1=C(/O)OCC` (configuration not stated) are 71 mmHg and 106 mmHg.
In the same order, the values of `CO/C(O)=C1\C(C)=NC(C)=C(C(=O)OCCSc2ccccc2)C1C` (configuration not stated) are 14 mmHg and 30 mmHg.
For `CCO/C(O)=C1\C(C)=NC(C)=C(C(=O)OCCSC)C1C` (configuration not stated), in that order: 29 mmHg and 88 mmHg.
Take `CO/C(O)=C1\C(C)=NC(C)=C(C(=O)OCCSC)C1C` (configuration not stated): the MABP in the experiment with Rattus norvegicus [1] is recorded as 5 mmHg; with Rattus norvegicus [2], 51 mmHg.
For `CC1=NC(C)=C(C(=O)OCCSc2ccccc2)C(C)/C1=C(\O)OC(C)C` (configuration not stated), in that order: 27 mmHg and 78 mmHg.
For `CCO/C(O)=C1\C(C)=NC(C)=C(C(=O)OCCSC)C1CC` (configuration not stated), in that order: 36 mmHg and 77 mmHg.
For `CCO/C(O)=C1\C(C)=NC(C)=C(C(=O)OCCSCC)C1C` (configuration not stated), in that order: 18 mmHg and 64 mmHg.
On to `CCCC1C(C(=O)OCCSC)=C(C)N=C(C)/C1=C(/O)OCC` (configuration not stated), for which the MABP in the experiment with Rattus norvegicus [1] is on record as 60 mmHg; with Rattus norvegicus [2], 101 mmHg.
Turning to `CCSCCO/C(O)=C1\C(C)=NC(C)=C(C(=O)OC)C1C` (configuration not stated), the MABP in the experiment with Rattus norvegicus [1] is given as 32 mmHg; in the experiment on Rattus norvegicus [2] it was 68 mmHg.
For `CC1=NC(C)=C(C(=O)OCCSc2ccccc2)C(C)/C1=C(\O)OCC1CCCO1` (configuration not stated), in that order: 21 mmHg and 63 mmHg.
